The source of these data is article PMC3899454 (Clinical Drug Investigation, 2013).

The conditions of series [1]: cited from earlier work.
The nature of series [2]: Safety and tolerability after a single dose. The class given is in vivo, human. The conditions noted are these: 24 subjects. Put shortly:
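Single 0.4 U/kg s.c. thigh dose given at 0800–1000 h. Safety assessed by adverse events (severity and relationship graded by investigator), physical examination, vital signs, ECG, biochemistry, hematology, urinalysis and hypoglycemia. Confirmed hypoglycemia: plasma glucose <3.1 mmol/L or ADA 'severe'. Treatment-emergent: onset from dosing to 7 days post-dose. Blood glucose sampled to 120 h.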

For series [3] the following is noted: compared with insulin glargine; cited from earlier work.

With insulin aspart, the “Impact of hepatic impairment and renal impairment on pharmacokinetics” value in series [1] (single-dose pharmacokinetic studies) is given as “no significant impact”.

For insulin degludec, in series [2] (single s.c. dose 0.4 U/kg), the “Adverse events (other than hypoglycemia) or medical events of special interest” value is “No adverse events”. Besides, the Injection-site reactions result in series [2] (single s.c. dose 0.4 U/kg into the thigh) is recorded as “No injection-site reactions were reported”. Besides, the Severe hypoglycemic episodes entry in series [2] (single s.c. dose 0.4 U/kg, ADA definition of severe) is “none of these episodes were categorized as severe”. For the same substance, the “Variability of glucose-lowering effect” value in series [3] is “four times less variable glucose-lowering effect”. Besides, in series [1] (varying degrees of impaired renal function), the “Pharmacokinetic properties in subjects with renal impairment” value is “pharmacokinetic properties were also preserved in subjects with renal impairment”.

For the substance insulin detemir, the “Pharmacokinetics in subjects with renal or hepatic impairment” value in series [1] is “no clinically relevant difference in pharmacokinetics”.

As to insulin lispro, in series [1], the “Effect of hepatic dysfunction on glucodynamic response” value is on record as “did not appear to affect the glucodynamic response”.
